Measurements from ChEMBL document CHEMBL4699492, “Discovery of Novel Pyrazolo[3,4-b] Pyridine Derivatives with Dual Activities of Vascular Remodeling Inhibition and Vasodilation for the Treatment of Pulmonary Arterial Hypertension” (J Med Chem, 2020).
Calls of active or inactive are those of the source. The rule behind the calls is not given here.

Assays:
[1] = target: T1, AMP-activated protein kinase, AMPK (Homo sapiens) (UniProt P54646+O43741+P54619+Q9UGJ0+Q9Y478+Q13131+Q9UGI9); assay: Inhibition of AMPK in hypoxia-induced HPASMC assessed as reduction in cell migration measured after 24 hrs by wound healing assay; format: tissue-based; settings: Pulmonary Artery Smooth Muscle Cells, dose microM 5-10, time 24.0 hrs
Procedure, shortened: (§1)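 Wound-healing assay. 5 × 10^4 cells were seeded per well and grown 24 h to near confluence. The monolayer was scratched with a pipette tip and washed with PBS. Cells were then kept in 1% FBS medium with TGF-β (10 ng/mL) or under hypoxia (1% O2, 5% CO2, 94% N2), alone or with compound. Migration ran 24 h at 37 °C, imaged at 0 and 24 h. Mean ± SD from three independent experiments.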

Rattus norvegicus [2] = assay: Inhibition of vascular remodeling activity in Sprague-Dawley rat model of hypoxia-induced pulmonary artery hypertension assessed as reduction in alpha-SMA expression in lungs at 10 mg/kg, po administered daily for 2 weeks by Western blot analysis; format: functional, organism-based
Procedure, shortened: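 Lungs came from hypoxic SD rats (10% O2, 4 weeks) dosed orally at 10 mg/kg daily for 14 days. Tissue was homogenised in RIPA buffer with protease and phosphatase inhibitors. 30 µg of protein was run on 10% SDS-PAGE and transferred to PVDF. Blots were probed overnight at 4 °C with anti-α-SMA (1:1000) and anti-β-actin (1:2000) and detected by fluorescence.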

[3] = Protein binding in human plasma; format: ADME, cell-free; settings: read-out: PPB (converted)
[4] = tested on: Pulmonary Artery Smooth Muscle Cells; assay: Stimulation of sGC in HPASMC assessed as increase in intracellular cGMP level at 100 uM measured after 1 hr in absence of PDE5 inhibitor IBMX by cGMP-d2/europium cryptate reagent based HTRF assay relative to control; format: tissue-based; settings: Homo sapiens
Procedure, shortened: (§2)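 HPASMCs were suspended at 100,000 cells/mL in PBS with 0.2% BSA, with or without 10 µM ODQ. Compounds were added as a 6-point, 10-fold dilution series; the top 2× stock was 200 µM. Incubation was 1 h at room temperature, in triplicate. cGMP-d2 in lysis buffer and europium cryptate were then added for 1 h before HTRF reading. Three independent experiments.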

[5] = target: cGMP-specific 3',5'-cyclic phosphodiesterase (Homo sapiens) (UniProt O76074); assay: Inhibition of PDE5A1 catalytic domain (535 to 860 residues) (unknown origin) expressed in Escherichia coli BL21 (DE3) at 100 nM using [3H]cGMP as substrate after 15 mins by liquid scintillation counting method relative to control
Procedure, shortened: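 PDE reaction in 50 mM Tris-HCl pH 8.0 with 4 mM MnCl2 or 10 mM MgCl2 and 1 mM DTT, using 3H-cGMP substrate. Run 15 min at room temperature, stopped with 0.2 M ZnSO4, and product precipitated with 0.2 M Ba(OH)2. Radioactivity of the supernatant counted by liquid scintillation. Inhibition rate calculated, with sildenafil as reference.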

Rattus norvegicus [6] = assay: Inhibition of vascular remodeling activity in Sprague-Dawley rat model of hypoxia-induced pulmonary artery hypertension assessed as weight ratio of right ventricle/left ventricle plus septum at 10 mg/kg, po administered daily for 2 weeks (reference value: 0.63); format: functional
Aorta = assay: Vasodilating activity in Sprague-Dawley rat aortic rings assessed as reduction in phenylephrine-induced contractions; format: functional, tissue-based
Procedure, shortened: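 Thoracic aorta from male SD rats (250-280 g) anesthetized with chloral hydrate, cut into 4 mm rings. Rings held in Krebs-Henseleit at 37 °C gassed with 95% O2/5% CO2, under 2 g resting tension, equilibrated 60 min, and precontracted with 10^-7 M phenylephrine. Cumulative concentrations of 3×10^-9 to 10^-6 M (final) applied. Percent relaxation of the initial contraction taken at 1 µM, and EC50 derived.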

[7] = tested on: Pulmonary Artery Smooth Muscle Cells; assay: Stimulation of sGC in HPASMC assessed as increase in intracellular cGMP level measured after 1 hr in absence of PDE5 inhibitor IBMX and sGC inhibitor ODQ by cGMP-d2/europium cryptate reagent based HTRF assay; format: tissue-based; settings: Homo sapiens, filed as activator; procedure, shortened: as §2
[8] = Effect on total Smad2/3 level in lungs of Sprague-Dawley rat model of hypoxia-induced pulmonary artery hypertension at 10 mg/kg, po administered daily for 2 weeks by Western blot analysis; format: ADME, organism-based; settings: in vivo, 336 h
Procedure, shortened: (§3)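 Hypoxic PAH model in male SD rats (160-200 g) kept at 10% O2 for 4 weeks. Oral dosing at 10 mg/kg daily for 14 days, suspended in 0.5% CMC-Na; control and hypoxia groups received vehicle only. Lungs homogenized in RIPA with protease and phosphatase inhibitors. 30 µg protein run on 10% SDS-PAGE, then PVDF blotting, with β-actin as loading reference. Three independent runs.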

Rattus norvegicus [9] = assay: In vivo inhibition of AMPK in Sprague-Dawley rat model of hypoxia-induced pulmonary artery hypertension assessed as reduction in AMPK phosphorylation in lungs at 10 mg/kg, po administered daily for 2 weeks by Western blot analysis; format: functional, organism-based; procedure, shortened: as §3
Homo sapiens = species on record: Homo sapiens; assay: Inhibition of CaMKKbeta phosphorylated recombinant human AMPK alpha1/beta1/gamma1 using 1-biotin as substrate incubated for 60 mins by HTRF assay; settings: time 1.0 hrs
Procedure, shortened: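 Kinase reaction with 0.16 µM STK substrate 1-biotin, 0.8 mmol DTT, 4 mmol MgCl2, 4 µM ATP and compound, started by adding 1 ng/µl CaMKKβ-prephosphorylated AMPK (α1β1γ1). Ran 1 h at 37 °C, then Eu3+-cryptate STK antibody plus 57.5 nmol/L XL-665 for 1 h at room temperature. Activity read as the 665/620 ratio ×10000. Curves averaged from three independent experiments.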

[10] = Effect on total AMPK level in lungs of Sprague-Dawley rat model of hypoxia-induced pulmonary artery hypertension at 10 mg/kg, po administered daily for 2 weeks by Western blot analysis; format: ADME, organism-based; settings: in vivo, 336 h; procedure, shortened: as §3
[11] = Protein binding in rat plasma; format: ADME, cell-free; settings: read-out: PPB (converted)
[12] = tested on: Pulmonary Artery Smooth Muscle Cells; assay: Stimulation of sGC in HPASMC assessed as increase in intracellular cGMP level measured after 1 hr in presence of […] IBMX by cGMP-d2/europium cryptate reagent based HTRF assay; format: tissue-based; settings: Homo sapiens, filed as activator
Procedure, shortened: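 HPASMCs at 100 000 cells/mL in PBS with 1 mM IBMX and 0.2% BSA, with or without 10 µM ODQ. Exposed to a 6-point, 10-fold dilution series (top 200 µM, 2× stock) in triplicate for 1 h at room temperature. cGMP-d2 in lysis buffer and europium cryptate added, then 1 h at room temperature before HTRF reading. Three independent experiments averaged.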

Rattus norvegicus [13] = assay: In vivo stimulation of sGC in Sprague-Dawley rat model of hypoxia-induced pulmonary artery hypertension assessed as increase in phosphorylation levels of VASP in lungs at 10 mg/kg, po administered daily for 2 weeks by Western blot analysis; format: functional, organism-based
[14] = target: T1, AMP-activated protein kinase, AMPK (Homo sapiens); assay: Inhibition of AMPK in hypoxia-induced HLF1 cells assessed as reduction in cell migration measured after 24 hrs by wound healing assay; format: cell-based; settings: dose microM 5-10, time 24.0 hrs; procedure, shortened: as §1

In the case of `Cc1ccccc1COc1nc2c(cc1-c1nc(N)cc(N)n1)c(C)nn2-c1ccccc1`, the inhibition [1] is reported as “Dose-dependent effect”, the inhibition (Rattus norvegicus [2]) is reported as “Active” and the fraction unbound [3] is reported as 0.002. For the same compound, the Activity [4] was 5%, the inhibition [5] was 4.3% and the Ratio (Rattus norvegicus [6]) was 0.38. For the same compound, the EC50 (Aorta) was 290 nM, the Activity [7] was “Active” and the Activity [8] was “Non-Toxic”. For the same compound, the inhibition (Rattus norvegicus [9]) was “Active”, the inhibition (Homo sapiens) was “Dose-dependent effect” and the Activity [10] was “Non-Toxic”. For the same compound, the fraction unbound [11] was 0.007, the Activity [12] was “Dose-dependent effect” and the Activity (Rattus norvegicus [13]) was “Active”. For the same compound, the inhibition [14] was “Dose-dependent effect”.
